Only a sample is shown.
PGC1a acetyl up – raises PGC1a acetylation signal in U2OS cells | activation, % at 15.6 µM | hit rate 0.21% among 350,000 | U2OS PGC1a acetylation AlphaScreen, overnight;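 active = every replicate reaching activation of at least 50%, whatever the mean replicate activation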;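 also: hits raise the AlphaScreen acetylation signal above neutral controls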
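System – flag-PGC1a/GCN5 U2OS cells · Quantity – 7000 U2OS cells per well · Signal – AlphaScreen proximity luminescence, anti-acetyl-lysine antibody · Schedule – overnight compound treatment, 37 °C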
Hep G6PC suppr – PGC-1a acetylation activator altering hepatocyte G6PC expression; shares compounds with PGC1a acetyl up; primary mouse hepatocytes, G6PC mRNA qPCR, forskolin; G6PC suppression (normalized activity, % of positive control; higher = more suppression), % at 26 µM; 240 tested, under 10 active; AID 743463;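 active = dose curves showing G6PC suppression whose half-maximal dose is at most twice the top valid dose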;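 also: G6PC expression relative to GAPDH housekeeping gene as delta delta Ct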
PCK1 hep suppr – PGC-1a acetylation activator altering hepatocyte PCK1 expression | shares compounds with PGC1a acetyl up | primary mouse hepatocytes, PCK1 mRNA qPCR, forskolin-stimulated | PCK1 expression decrease, unspecified at 26 µM | 230 tested, under 10 active | AID 743465;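 active = compounds lowering PCK1 expression whose fitted half-maximal concentration is at most twice the top tested dose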;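 also: higher delta delta Ct means lower PCK1 expression so positive values indicate hits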
Hep PGC-1a down – PGC-1a acetylation activator altering hepatocyte PGC-1a expression | 240 tested, under 10 active | shares compounds with PGC1a acetyl up | max activity (PGC-1a expression decrease), % | primary mouse hepatocytes, PGC-1a mRNA qPCR, forskolin; top dose 26 µM;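 active = compound lowering PGC-1a expression with fitted half-maximal concentration at most twice its top tested dose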
Hits are given with their value; i = inactive; ? = inconclusive.

SMILES | PGC1a acetyl up | others
O=C(CSc1nnc(-c2ccncc2)n1-c1ccc(Cl)cc1)NCc1cccs1 | 81
O=C(NC1CCCCCCC1O)c1ccccc1 (stereo unspecified) | i
COc1cc(/C=C2\CC(C(C)(C)C)C/C(=C\c3cc(OC)c(OC)c(OC)c3)C2=O)cc(OC)c1OC (stereo unspecified) | i
O=C1CC2CS(=O)(=O)CC2N1c1ccc(Cl)cc1Cl (stereo unspecified) | i
O=C(Nc1cccc(OC(F)(F)F)c1)c1ccc(-c2cccnc2)c2ccoc12 | 59
CC(=O)c1coc2c1cc(O)c1ccccc12 | 63
CC(C)C[C@H]1CNC(=S)N1CC1CCCN1C[C@H](Cc1ccccc1)N1C[C@H](Cc2ccc(O)cc2)N(CC2CCCCCC2)C1=S (stereo partly specified) | i
CC(C)(C)c1ccc(C(=O)Nc2ccc(C(=O)NCc3cccnc3)cc2)cc1 | 101
COC(=O)CSc1nc(-c2ccccc2)cc(-c2ccco2)c1C#N | 67.1 | Hep G6PC suppr=i;PCK1 hep suppr=i;Hep PGC-1a down=i
O=C(c1ccco1)N1CCN(c2ncnc3scc(-c4cccs4)c23)CC1 | i
Cc1ccc(NC(=O)c2c(C(F)(F)F)nn(C)c2SCc2ccc(Cl)cc2)cc1C | ? | Hep G6PC suppr=i;PCK1 hep suppr=i;Hep PGC-1a down=i
CCCOC1CCCN(C(=O)c2cc(Cl)c(Cl)cc2C(=O)O)C1 (stereo unspecified) | 87
O=C(CC1SC(=Nc2ccc3c(c2)OCCO3)NC1=O)Nc1ccc(F)cc1F (stereo unspecified) | 189
COc1ccccc1C#Cc1ccc2c(c1)O[C@@H](CN(C)Cc1cccnc1)[C@H](C)CN([C@@H](C)CO)S2(=O)=O | i
Cc1ccccc1Cn1cc(NC(=O)c2cc(-c3cccs3)on2)cn1 | ? | PCK1 hep suppr=i;Hep PGC-1a down=i
CC(=O)Nc1ccc(NC(=O)CN(c2cc(Cl)ccc2Cl)S(C)(=O)=O)cc1 | 116.6 | Hep G6PC suppr=i;Hep PGC-1a down=i
Nc1c(C(=O)Nc2ccccc2)c2nc3ccccc3nc2n1CCCN1CCOCC1 | 56.9 | Hep G6PC suppr=i;PCK1 hep suppr=i;Hep PGC-1a down=i
CCCn1c(=O)c2ccccc2n2c(SCc3c(C(=O)OCC)oc4ccccc34)nnc12 | i
O=C(COc1ccc(Br)cc1)NCCNC(=O)c1cccnc1 | i
O=S1(=O)CCC(N=Cc2ccc(-c3ccc(Cl)cc3)o2)C1 (stereo unspecified) | i
O=C(Cc1ccccc1)N1CCN(c2ccc([N+](=O)[O-])cc2)CC1 | 118
O=C(CS(=O)CC(=O)Nc1cccc2c1CCCC2)Nc1ccc(F)cc1 (stereo unspecified) | 66
Cc1ccc(NC(=O)c2ccc(NCC3CCCO3)c([N+](=O)[O-])c2)cc1Cl (stereo unspecified) | i
COc1ccc(F)cc1CN1CCN(CC(=O)N2CCc3ccccc32)CC1 | i
C[C@@]12C(=O)OC(=O)[C@]1(C)C1CCC2O1 | i
SMILES | PGC1a acetyl up | others
CCOc1ccc(S(=O)(=O)N(C)c2ccc(OCC(=O)N3c4ccc(C)cc4C4CN(C)CCC43)cc2)cc1 (stereo unspecified) | i
CC1OC2CC(=O)OC2C2=C1C(=O)c1c(O)cccc1C2=O (stereo unspecified) | i
O=Nc1c(O)c2ccccc2c2ccccc12 | i
Cc1ccccc1-c1nc(SCc2ccccn2)c2c(=O)n(C)c(=O)n(C)c2n1 | i
C/C(=N\N1CCN(c2ccccc2)CC1)c1ccccc1O | i
COC(=O)c1ccc[n+](CC(=O)c2ccc(Br)cc2)c1 | i
CC(=O)c1ccc(NC(=O)N2CCc3ccccc3C2)cc1 | 269.0 | Hep G6PC suppr=i;PCK1 hep suppr=i;Hep PGC-1a down=i
CC[C@H](C)[C@@H]1NC(=O)[C@@H](CC(C)C)NC(=O)[C@H](C(C)C)NC(=O)[C@H]2CSSC[C@H](NC1=O)C(=O)N2 | i
CN1C(C(=O)Nc2ccccn2)=C(O)c2sc(Cl)cc2S1(=O)=O | i
C[C@H](CO)N1C[C@H](C)[C@H](CN(C)C(=O)C2CCCCC2)Oc2cc(-c3ccccc3)ccc2S1(=O)=O | 63
O=C(c1cccc(F)c1)N1CCN(C(=O)c2cc(-c3ccc(Cl)cc3Cl)on2)CC1 | i
CC(C)c1ccc(NC(=O)c2n[nH]c(=O)c3ccccc23)cc1 | i
COCCCNC(=S)Nc1cc(C)c(C)cc1C | i
COc1ccc2c([N+](=O)[O-])c(N3CCCC3)[nH]c2c1 | i
O=C1C(c2ccccc2)C(c2ccccc2)NC(c2ccccc2)C1c1ccccc1 (stereo unspecified) | 55
O=C(Nc1cccc(F)c1)C1CCN(S(=O)(=O)c2cccc3nonc23)CC1 | i
CCOC(=O)CN1C(=O)C(Sc2n[nH]c(-c3ccc(C)cc3)n2)CCc2ccccc21 (stereo unspecified) | 59
Cc1ccccc1-c1ccc2c(c1)O[C@H](CN(C)Cc1ccncc1)[C@@H](C)CN([C@@H](C)CO)S2(=O)=O | 57
C[C@H](CO)N1C[C@H](C)[C@H](CN(C)C(=O)NC2CCCCC2)Oc2cc(C#Cc3ccc(F)cc3)ccc2S1(=O)=O | i
CC(C)CC#Cc1ccc2c(c1)O[C@H](CN(C)Cc1ccccc1)[C@H](C)CN([C@@H](C)CO)S2(=O)=O | i
COc1ccc(C2NC3=C(CCC3)C3(C#N)C(OC)(OC)N=C(N)C23C#N)cc1 (stereo unspecified) | i
COc1ccc(CCn2c(-c3ccc(OC)cc3)nc3c(c(=O)c4ccccc4n3C)c2=O)cc1 | 109
COc1cc(/C=C2\COC/C(=C\c3ccc(O)c(OC)c3)C2=O)ccc1O | 90
COc1ccccc1OCCn1c(C(C)O)nc2ccccc21 (stereo unspecified) | 57
O=C(Nc1ccc(OC(=O)c2ccccc2)c(-c2nc3ccccc3s2)c1)c1ccccc1 | 106
SMILES | PGC1a acetyl up | others
CC(C)(C)NS(=O)(=O)c1ccc(-c2csnn2)s1 | i
CCCC1S/C(=N/N=C/c2ccc(C)cc2)N(Cc2ccc(OC)cc2)C1=O (stereo unspecified) | i
Cc1ccc(NC(=O)C2C(c3ccccc3)C2(Cl)Cl)c(C)c1 (stereo unspecified) | i
O=C(Cc1ccc(Cl)cc1)Nc1ncccn1 | i
CN1CCN(C(=O)CSc2nc(-c3cccs3)cc(-c3cccs3)c2C#N)CC1 | 61
NS(=O)(=O)c1cccc(NC(=O)CSc2ccccn2)c1 | i
CCS(=O)(=O)c1ccc2oc(Nc3ccccc3Br)nc2c1 | i
Cc1cc(NS(=O)(=O)c2ccc(NC(=O)COc3c(C)cc(Br)cc3C)cc2)no1 | i
Cc1cc2oc(=O)cc(CN3CCC(C)CC3)c2cc1C | i
COc1ccccc1-c1ccc2c(c1)O[C@@H](CN(C)Cc1ccc3c(c1)OCO3)[C@@H](C)CN([C@H](C)CO)S2(=O)=O | 64
COc1ccc(-c2nc3c(C)cc(Br)cn3c2Cc2ccc(C)cc2)cc1OC | ? | Hep G6PC suppr=i;PCK1 hep suppr=i;Hep PGC-1a down=i
Cc1ccc(NC(=O)c2c(C)nn(-c3ccccc3)c2Cl)c(C)c1 | i
CC(C)NC(=S)N=Nc1c(O)[nH]c2ccc(C(C)C)cc12 | i
COc1ccc(S(=O)(=O)N(C)C[C@H]2Oc3cc(C4=CCCC4)ccc3S(=O)(=O)N([C@H](C)CO)C[C@@H]2C)cc1 | i
O=c1oc(-c2ccccc2)nc2sc3c(c12)CCC3 | i

Bioassay records from PubChem.
